Assay results reported in ChEMBL document CHEMBL1255376, “Comparative surveillance study of telavancin activity against recently collected gram-positive clinical isolates from across the United States” (2008).
In brackets after ≈: the same amount, converted by molar mass.

Tests used:
[1] = tested on: Staphylococcus simulans; experiment: Antibacterial activity against methicillin-resistant coagulase-negative Staphylococcus simulans clinical isolate by broth microdilution method; type: functional
Method in brief: (§1)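 MICs by CLSI broth microdilution in frozen trays pre-loaded with serial dilutions of each agent. Quality-control strains run in parallel: E. faecalis ATCC 29212 and ATCC 51299, S. aureus ATCC 29213, S. pneumoniae ATCC 49619. Comparator susceptibility categories follow CLSI breakpoints. Methicillin resistance in staphylococci assigned from the oxacillin MIC.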

[2] = tested on: Staphylococcus aureus; experiment: Antibacterial activity against daptomycin-nonsusceptible Staphylococcus aureus isolate 1176127 by broth microdilution method; type: functional; method in brief: as §1
[3] = tested on: Staphylococcus simulans; experiment: Antibacterial activity against methicillin-susceptible coagulase-negative Staphylococcus simulans clinical isolate by broth microdilution method; type: functional; method in brief: as §1
[4] = tested on: Enterococcus faecalis; experiment: Antibacterial activity against linezolid/daptomycin-nonsusceptible vancomycin-susceptible Enterococcus faecalis clinical isolate by broth microdilution method; type: functional; method in brief: as §1
[5] = tested on: Staphylococcus aureus; experiment: Antibacterial activity against daptomycin-nonsusceptible Staphylococcus aureus isolate 1285404 by broth microdilution method
[6] = tested on: Staphylococcus cohnii; experiment: Antibacterial activity against methicillin-resistant coagulase-negative Staphylococcus cohnii clinical isolate by broth microdilution method; type: functional; method in brief: as §1
[7] = tested on: Staphylococcus aureus; experiment: Antibacterial activity against vancomycin-intermediate methicillin-resistant Staphylococcus aureus NRS74 by broth microdilution method; type: functional
Method in brief: (§2)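 VISA and VRSA strains from the NARSA repository were tested separately from the surveillance isolates. MICs by CLSI broth microdilution in frozen trays with serial dilutions. Quality-control strains run in parallel. Susceptibility categories follow CLSI breakpoints, and methicillin resistance was assigned from the oxacillin MIC.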

[8] = tested on: Staphylococcus aureus; experiment: Antibacterial activity against vancomycin-, methicillin-resistant Staphylococcus aureus VRS2 by broth microdilution method; type: functional; method in brief: as §2
[9] = tested on: Staphylococcus aureus; experiment: Antibacterial activity against vancomycin-intermediate methicillin-susceptible Staphylococcus aureus NRS56 by broth microdilution method; type: functional; method in brief: as §2
[10] = tested on: Enterococcus; experiment: Antibacterial activity against vancomycin-susceptible Enterococcus; type: functional
Method in brief: (§3)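 MIC by CLSI broth microdilution in frozen microtiter trays holding serial dilutions of each agent, prepared from standard laboratory powders. E. faecalis ATCC 29212 and ATCC 51299, S. aureus ATCC 29213 and S. pneumoniae ATCC 49619 run in parallel as quality-control strains. Comparator susceptibility interpreted with CLSI breakpoints.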

[11] = tested on: Staphylococcus cohnii; experiment: Antibacterial activity against methicillin-susceptible coagulase-negative Staphylococcus cohnii clinical isolate by broth microdilution method; type: functional; method in brief: as §1
[12] = tested on: Enterococcus faecium; experiment: Antibacterial activity against linezolid/daptomycin-nonsusceptible vancomycin-resistant Enterococcus faecium clinical isolate by broth microdilution method; type: functional; method in brief: as §1
[13] = tested on: Mammaliicoccus sciuri; experiment: Antibacterial activity against methicillin-resistant coagulase-negative Staphylococcus sciuri clinical isolate by broth microdilution method; type: functional; method in brief: as §1
[14] = tested on: Enterococcus faecalis; experiment: Antibacterial activity against vancomycin-susceptible Enterococcus faecalis clinical isolate by broth microdilution method; type: functional; method in brief: as §1
[15] = tested on: Staphylococcus aureus; experiment: Antibacterial activity against daptomycin-nonsusceptible Staphylococcus aureus isolate 1171055 by broth microdilution method; type: functional; method in brief: as §1
[16] = tested on: Staphylococcus aureus; experiment: Antibacterial activity against vancomycin-, methicillin-resistant Staphylococcus aureus VRS1 by broth microdilution method; type: functional; method in brief: as §2
[17] = tested on: Enterococcus faecium; experiment: Antibacterial activity against linezolid/daptomycin-nonsusceptible vancomycin-susceptible Enterococcus faecium clinical isolate by broth microdilution method; type: functional; method in brief: as §1
[18] = tested on: Streptococcus equinus; experiment: Antibacterial activity against Streptococcus bovis clinical isolate by broth microdilution method; type: functional; method in brief: as §3
[19] = tested on: Staphylococcus aureus; experiment: Antibacterial activity against vancomycin-intermediate methicillin-resistant Staphylococcus aureus NRS12 by broth microdilution method; type: functional; method in brief: as §2
[20] = tested on: Staphylococcus epidermidis; experiment: Antibacterial activity against methicillin-resistant coagulase-negative Staphylococcus epidermidis clinical isolate by broth microdilution method; type: functional; method in brief: as §1
[21] = tested on: Streptococcus agalactiae; experiment: Antibacterial activity against Streptococcus agalactiae clinical isolate by broth microdilution method; type: functional; method in brief: as §3
[22] = tested on: Staphylococcus aureus; experiment: Antibacterial activity against vancomycin-intermediate methicillin-resistant Staphylococcus aureus NRS118 by broth microdilution method; type: functional; method in brief: as §2
[23] = tested on: Staphylococcus aureus; experiment: Antibacterial activity against daptomycin-nonsusceptible Staphylococcus aureus isolate 1171063 by broth microdilution method; type: functional; method in brief: as §1
[24] = tested on: Enterococcus faecium; experiment: Antibacterial activity against vancomycin-susceptible Enterococcus faecium clinical isolate by broth microdilution method; type: functional; method in brief: as §3
[25] = tested on: Staphylococcus xylosus; experiment: Antibacterial activity against methicillin-susceptible coagulase-negative Staphylococcus xylosus clinical isolate by broth microdilution method; type: functional; method in brief: as §1
[26] = tested on: Staphylococcus aureus; experiment: Antibacterial activity against vancomycin-intermediate methicillin-resistant Staphylococcus aureus NRS1 by broth microdilution method; type: functional; method in brief: as §2

Row | SMILES | MIC50 [1] [µg/mL] | MIC90 [1] [µg/mL] | MIC50 [3] [µg/mL] | MIC90 [3] [µg/mL] | MIC50 [6] [µg/mL] | MIC90 [6] [µg/mL] | MIC [8] [µg/mL] | MIC50 [11] [µg/mL] | MIC90 [11] [µg/mL] | MIC50 [13] [µg/mL] | MIC90 [13] [µg/mL] | MIC50 [14] [µg/mL] | MIC90 [14] [µg/mL] | MIC [16] [µg/mL] | MIC50 [18] [µg/mL] | MIC90 [18] [µg/mL] | MIC50 [20] [µg/mL] | MIC90 [20] [µg/mL] | MIC50 [21] [µg/mL] | MIC90 [21] [µg/mL] | further results
1 | CCCCCCCCCCNCCN[C@@]1(C)C[C@H](O[C@H]2[C@H](Oc3c4cc5cc3Oc3ccc(cc3Cl)[C@@H](O)[C@@H](NC(=O)[C@@H](CC(C)C)NC)C(=O)N[C@@H](CC(N)=O)C(=O)N[C@H]5C(=O)N[C@H]3C(=O)N[C@H](C(=O)N[C@H](C(=O)O)c5cc(O)c(CNCP(=O)(O)O)c(O)c5-c5cc3ccc5O)[C@H](O)c3ccc(c(Cl)c3)O4)O[C@H](CO)[C@@H](O)[C@@H]2O)O[C@@H](C)[C@H]1O [TELAVANCIN] | 0.25 (≈ 0.142 µM) | 0.5 (≈ 0.285 µM) | 0.25 (≈ 0.142 µM) | 0.5 (≈ 0.285 µM) | 0.25 (≈ 0.142 µM) | 0.5 (≈ 0.285 µM) | 1 (≈ 0.57 µM) | 0.25 (≈ 0.142 µM) | 0.5 (≈ 0.285 µM) | 0.25 (≈ 0.142 µM) | 0.5 (≈ 0.285 µM) | 0.5 (≈ 0.285 µM) | 1 (≈ 0.57 µM) | 4 (≈ 2.28 µM) | 0.03 (≈ 0.0171 µM) | 0.12 (≈ 0.0684 µM) | 0.25 (≈ 0.142 µM) | 0.5 (≈ 0.285 µM) | 0.06 (≈ 0.0342 µM) | 0.06 (≈ 0.0342 µM) | MIC [2]: 0.5 µg/mL (≈ 0.285 µM); MIC [4]: 1 µg/mL (≈ 0.57 µM); MIC [5]: 0.25 µg/mL (≈ 0.142 µM); MIC [7]: 1 µg/mL (≈ 0.57 µM); MIC [9]: 1 µg/mL (≈ 0.57 µM); MIC90 [10]: 1 µg/mL (≈ 0.57 µM); MIC [12]: 2 µg/mL (≈ 1.14 µM); MIC [15]: 0.5 µg/mL (≈ 0.285 µM); MIC [17]: 0.06 µg/mL (≈ 0.0342 µM); MIC [19]: 0.5 µg/mL (≈ 0.285 µM); MIC [22]: 0.5 µg/mL (≈ 0.285 µM); MIC [23]: 0.5 µg/mL (≈ 0.285 µM); MIC50 [24]: 0.12 µg/mL (≈ 0.0684 µM); MIC90 [24]: 0.25 µg/mL (≈ 0.142 µM); MIC50 [25]: 0.25 µg/mL (≈ 0.142 µM); MIC90 [25]: 0.5 µg/mL (≈ 0.285 µM); MIC [26]: 0.5 µg/mL (≈ 0.285 µM)
2 | CN[C@H](CC(C)C)C(=O)N[C@H]1C(=O)N[C@@H](CC(N)=O)C(=O)N[C@H]2C(=O)N[C@H]3C(=O)N[C@H](C(=O)N[C@H](C(=O)O)c4cc(O)cc(O)c4-c4cc3ccc4O)[C@H](O)c3ccc(c(Cl)c3)Oc3cc2cc(c3O[C@@H]2O[C@H](CO)[C@@H](O)[C@H](O)[C@H]2O[C@H]2C[C@](C)(N)[C@H](O)[C@H](C)O2)Oc2ccc(cc2Cl)[C@H]1O [VANCOMYCIN] | 2 (≈ 1.38 µM) | 2 (≈ 1.38 µM) | 1 (≈ 0.69 µM) | 2 (≈ 1.38 µM) | 2 (≈ 1.38 µM) | 2 (≈ 1.38 µM) | 32 (≈ 22.1 µM) | 1 (≈ 0.69 µM) | 2 (≈ 1.38 µM) | 2 (≈ 1.38 µM) | 2 (≈ 1.38 µM) | 1 (≈ 0.69 µM) | 2 (≈ 1.38 µM) | > 32 | 0.5 (≈ 0.345 µM) | 0.5 (≈ 0.345 µM) | 2 (≈ 1.38 µM) | 2 (≈ 1.38 µM) | 0.5 (≈ 0.345 µM) | 0.5 (≈ 0.345 µM) | MIC [24]: ≤ 0.5 µg/mL; MIC50 [24]: ≤ 0.5 µg/mL; MIC90 [24]: 1 µg/mL (≈ 0.69 µM); MIC50 [25]: 1 µg/mL (≈ 0.69 µM); MIC90 [25]: 2 µg/mL (≈ 1.38 µM)
